Data taken from ChEMBL document CHEMBL1143088, “Non-acidic pyrazole EP1 receptor antagonists with in vivo analgesic efficacy” (Bioorg Med Chem Lett, 2008).

Legend:
[1] = target: T1, Prostaglandin E2 receptor EP1 subtype (Homo sapiens, UniProt P34995); assay: Displacement of [3H]PGE2 from human PGE2-EP1 receptor expressed in CHO-K1 cells; type: cell-based
T1 sequence (P34995 whole entry): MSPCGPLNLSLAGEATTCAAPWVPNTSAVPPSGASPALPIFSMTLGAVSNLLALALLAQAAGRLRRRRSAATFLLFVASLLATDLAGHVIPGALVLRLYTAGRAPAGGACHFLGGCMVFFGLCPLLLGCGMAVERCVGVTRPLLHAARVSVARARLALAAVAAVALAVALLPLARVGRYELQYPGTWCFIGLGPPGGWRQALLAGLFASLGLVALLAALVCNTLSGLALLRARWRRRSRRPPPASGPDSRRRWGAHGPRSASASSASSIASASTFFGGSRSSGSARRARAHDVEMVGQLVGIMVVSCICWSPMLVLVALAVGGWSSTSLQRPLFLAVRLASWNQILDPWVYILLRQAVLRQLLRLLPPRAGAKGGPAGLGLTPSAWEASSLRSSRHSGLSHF

[2] = Distribution coefficient, logD at pH 7.4; type: physicochemical; conditions: octanol/water
Method in brief: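 Distribution coefficient between n-octanol and water buffered to pH 7.4; log10 of ratio of equilibrium concentrations of all species.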

[3] = Clearance in blood in rat at 10 mL/h/kg, iv; type: ADME, organism-based; conditions: whole blood
Method in brief: (§1)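 Male rats (n = 1 per compound) dosed iv at 10 mL/h/kg over 1 h via femoral vein cannula, target 1 mg free compound/kg, formulated at 0.1 mg/mL in 0.9% saline with 2% DMSO and 10–20% Kleptose (some with a molar equivalent NaOH), filtered before dosing.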

[4] = Half life in rat at 10 mL/h/kg, iv; type: ADME, organism-based; conditions: in vivo; method in brief: as §1
[5] = Volume of distribution at steady state in rat at 10 mL/h/kg, iv; type: ADME, organism-based; conditions: in vivo, read-out: Vdss; method in brief: as §1

Compound | IC50 [1] | logD [2] | clearance [3] | half-life [4] | Vd [5]
Cc1cc(C(=O)Nc2c(F)cccc2F)nn1Cc1cc(Cl)ccc1OCc1ccccc1 | 10 nM | 3.7 |  |  | 
O=C(Cc1ccccn1)Nc1ccn(Cc2cc(Cl)ccc2OCc2ccccc2)n1 | 398 nM |  |  |  | 
Cc1cc(C(=O)Nc2cccc(F)c2)nn1Cc1cc(Cl)ccc1OCc1ccccc1 | 200 nM | 2.8 |  |  | 
Cc1cc(NC(=O)c2ccccc2)nn1Cc1cc(Cl)ccc1OCc1ccccc1 | 15.8 nM | > 3.7 | 50 mL/min/kg |  | 
Cc1cc(NC(=O)OCc2ccccc2)nn1Cc1cc(Cl)ccc1OCc1ccccc1 | 79.4 nM | 3.1 |  |  | 
Cc1cc(NC(=O)C(F)(F)c2ccccc2)nn1Cc1cc(Cl)ccc1OCc1ccccc1 | 39.8 nM | > 3.7 |  |  | 
CNC(=O)c1cc(C)n(Cc2cc(Cl)ccc2OCc2ccccc2)n1 | 100 nM | > 3.7 |  |  | 
Cc1cc(NC(=O)Cc2ccccn2)nn1Cc1cc(Cl)ccc1OCc1ccccc1 | 20 nM | > 3.7 |  |  | 
Cc1cc(C(=O)Nc2ccccc2)nn1Cc1cc(Cl)ccc1OCc1ccccc1 | 39.8 nM | > 3.7 |  |  | 
Cc1cc(NC(=O)OC(C)C)nn1Cc1cc(Cl)ccc1OCC(C)C | 50.1 nM | > 3.7 |  |  | 
Cc1cc(NC(=O)OC(C)(C)C(F)(F)F)nn1Cc1cc(Cl)ccc1OCC(C)C | 50.1 nM | 3.5 |  |  | 
Cc1cc(C(N)=O)nn1Cc1cc(Cl)ccc1OCc1ccccc1 | 126 nM | 3.7 |  |  | 
Cc1cc(C(=O)Nc2ccc(F)cc2)nn1Cc1cc(Cl)ccc1OCc1ccccc1 | 79.4 nM | 3 |  |  | 
Cc1cc(NC(=O)C(C)C)nn1Cc1cc(Cl)ccc1OCc1ccccc1 | 25.1 nM | > 3.7 |  |  | 
CC(=O)Nc1cc(C)n(Cc2cc(Cl)ccc2OCc2ccccc2)n1 | 316 nM | > 3.7 |  |  | 
Cc1cc(C(=O)NC(C)C)nn1Cc1cc(Cl)ccc1OCc1ccccc1 | 126 nM | > 3.7 |  |  | 
Cc1cc(NC(=O)Cc2ccccc2)nn1Cc1cc(Cl)ccc1OCc1ccccc1 | 12.6 nM | > 3.7 | 59 mL/min/kg | 2.9 h | 7.5 L/kg
Cc1cc(NC(=O)C(F)(F)c2ccccn2)nn1Cc1cc(Cl)ccc1OCc1ccccc1 | 25.1 nM | 3.1 |  |  | 
Cc1cc(NC(=O)C2CCCC2)nn1Cc1cc(Cl)ccc1OCC(C)C | 25.1 nM | > 3.7 |  |  | 
CCOC(=O)Nc1cc(C)n(Cc2cc(Cl)ccc2OCc2ccccc2)n1 | 79.4 nM | > 3.7 |  |  | 
Cc1cc(NC(=O)CC2CCCCC2)nn1Cc1cc(Cl)ccc1OCc1ccccc1 | 6.31 nM | 3.2 |  |  | 
O=C(Cc1ccccc1)Nc1ccn(Cc2cc(Cl)ccc2OCc2ccccc2)n1 | 158 nM |  |  |  | 
Cc1cc(C(=O)NN2CCCCC2)nn1Cc1cc(Cl)ccc1OCC(C)C | 200 nM | 3.3 |  |  | 
Cc1cc(NC(=O)C2CCCC2)nn1Cc1cc(Cl)ccc1OCc1ccccc1 | 15.8 nM | 3.5 |  |  | 
Cc1cc(NC(=O)OCc2ccccn2)nn1Cc1cc(Cl)ccc1OCc1ccccc1 | 79.4 nM | 3.1 | 98 mL/min/kg |  | 3 L/kg
Cc1cc(NC(=O)C2CCCCC2)nn1Cc1cc(Cl)ccc1OCC(C)C | 31.6 nM | > 3.7 | 68 mL/min/kg | 1.7 h | 3.5 L/kg

Compound | IC50 [1] | logD [2] | clearance [3] | half-life [4] | Vd [5]
Cc1cc(C(=O)O)nn1Cc1cc(Cl)ccc1OCc1ccccc1 | 10 nM | 1 |  |  | 
Cc1cc(C(N)=O)nn1Cc1cc(Cl)ccc1OCC(C)C | 126 nM | 3.1 |  |  | 
Cc1cc(C(=O)O)nn1Cc1cc(Br)ccc1OCc1ccccc1 |  | 1.2 |  |  | 
COC(=O)Nc1cc(C)n(Cc2cc(Cl)ccc2OCc2ccccc2)n1 | 200 nM | > 3.7 |  |  | 
Cc1cc(C(=O)NN2CCOCC2)nn1Cc1cc(Cl)ccc1OCC(C)C | 251 nM | 3.1 |  |  | 
Cc1cc(C(=O)NCc2ccccc2)nn1Cc1cc(Cl)ccc1OCc1ccccc1 | 39.8 nM | > 3.7 | 75 mL/min/kg | 4.6 h | 9.3 L/kg
Cc1cc(C(=O)NCc2ccccn2)nn1Cc1cc(Cl)ccc1OCc1ccccc1 | 25.1 nM | > 3.7 | 68 mL/min/kg | 1.3 h | 3.6 L/kg
Cc1cc(NC(=O)C2CCOCC2)nn1Cc1cc(Cl)ccc1OCc1ccccc1 | 63.1 nM | > 3.7 | 55 mL/min/kg | 1 h | 3.3 L/kg
Cc1cc(NC(=O)OCC(C)C)nn1Cc1cc(Cl)ccc1OCc1ccccc1 | 25.1 nM | 3.3 | 124 mL/min/kg |  | 3.9 L/kg
Cc1cc(C(=O)NCc2cccnc2)nn1Cc1cc(Cl)ccc1OCc1ccccc1 | 50.1 nM | > 3.7 |  |  | 
Cc1cc(NC(=O)C2CCCO2)nn1Cc1cc(Cl)ccc1OCc1ccccc1 (stereo not given) | 39.8 nM | > 3.7 |  |  | 
Cc1cc(C(=O)NCc2ccncc2)nn1Cc1cc(Cl)ccc1OCc1ccccc1 | 79.4 nM | > 3.7 |  |  | 
Cc1cc(NC(=O)c2c(F)cccc2F)nn1Cc1cc(Cl)ccc1OCc1ccccc1 | 12.6 nM | > 3.7 |  |  | 
Cc1cc(NC(=O)C2CCOC2)nn1Cc1cc(Cl)ccc1OCc1ccccc1 (stereo not given) | 39.8 nM | > 3.7 |  |  | 
Cc1cc(NC(=O)Cc2ccncc2)nn1Cc1cc(Cl)ccc1OCc1ccccc1 | 50.1 nM | > 3.7 |  |  | 
Cc1cc(NC(=O)CC(C)(C)C)nn1Cc1cc(Cl)ccc1OCc1ccccc1 | 10 nM | > 3.7 |  |  | 
O=C(Nc1ccn(Cc2cc(Cl)ccc2OCc2ccccc2)n1)c1ccccc1 | 251 nM |  |  |  | 
Cc1cc(NC(=O)C(C)(C)c2ccccn2)nn1Cc1cc(Cl)ccc1OCc1ccccc1 | 15.8 nM | > 3.7 |  |  | 
Cc1cc(NC(=O)C(C)(C)c2ccccc2)nn1Cc1cc(Cl)ccc1OCc1ccccc1 | 63.1 nM | > 3.7 |  |  | 
Cc1cc(C(=O)Nc2ccccn2)nn1Cc1cc(Cl)ccc1OCc1ccccc1 | 126 nM | > 3.7 |  |  | 
Cc1cc(NC(=O)OC2CCOCC2)nn1Cc1cc(Cl)ccc1OCC(C)C | 63.1 nM | 3.4 |  |  | 
Cc1cc(NC(=O)O[C@H]2CCOC2)nn1Cc1cc(Cl)ccc1OCc1ccccc1 | 79.4 nM | 2.7 | 86 mL/min/kg | 0.8 h | 3.7 L/kg
Cc1cc(NC(=O)Cc2cccnc2)nn1Cc1cc(Cl)ccc1OCc1ccccc1 | 39.8 nM | > 3.7 |  |  | 
Cc1ccc(-c2cc(Cl)ccc2OCc2ccccc2)n1-c1cccc(C(=O)O)c1 |  | 2.5 |  |  | 
Cc1cc(NC(=O)OC(C)(C)C)nn1Cc1cc(Cl)ccc1OCC(C)C | 31.6 nM | > 3.7 |  |  | 
